ChEMBL document CHEMBL5120943, “Discovery of Novel Pyrazolopyrimidines as Potent, Selective, and Orally Bioavailable Inhibitors of ALK2” (ACS Med Chem Lett, 2022)

What was measured:
Activin receptor type-1 [1] = target: T1, Activin receptor type-1 (Homo sapiens, UniProt Q04771); assay: Inhibition of ALK2 in human HeLa cells assessed as reduction in BMP-7 induced SMAD1 phosphorylation incubated for 1 hr followed BMP-7 stimulation for 30 mins by HTRF assay; format: cell-based
T1 sequence (Q04771 whole entry): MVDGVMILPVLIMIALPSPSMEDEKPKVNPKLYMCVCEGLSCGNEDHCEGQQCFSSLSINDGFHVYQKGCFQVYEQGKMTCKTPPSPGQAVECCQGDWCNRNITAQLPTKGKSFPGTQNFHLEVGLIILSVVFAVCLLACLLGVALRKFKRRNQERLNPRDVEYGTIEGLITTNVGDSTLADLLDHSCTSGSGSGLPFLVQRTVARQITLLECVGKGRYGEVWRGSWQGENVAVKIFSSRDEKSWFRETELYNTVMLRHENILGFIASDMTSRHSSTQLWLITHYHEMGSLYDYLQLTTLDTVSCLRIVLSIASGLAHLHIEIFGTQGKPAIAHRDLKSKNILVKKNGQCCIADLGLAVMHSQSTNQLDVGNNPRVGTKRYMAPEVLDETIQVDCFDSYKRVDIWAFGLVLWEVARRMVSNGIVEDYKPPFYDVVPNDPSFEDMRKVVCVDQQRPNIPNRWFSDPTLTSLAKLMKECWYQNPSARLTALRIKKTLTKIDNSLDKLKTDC
Summary of the method: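 HeLa cells were stimulated with BMP7. Inhibition of BMP7-induced SMAD1 phosphorylation was read by HTRF and an IC50 was derived.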

[2] = AUC infinity in Sprague-Dawley rat at 3 mg/kg, po measured upto 24 hrs post dose by LC/MS/MS analysis; format: ADME, organism-based; set-up: time < 24 hrs, dose 3 mg/kg, route po; settings: in vivo
[3] = Cmax in Sprague-Dawley rat at 3 mg/kg, po measured upto 24 hrs post dose by LC/MS/MS analysis; format: ADME, organism-based; set-up: dose 3 mg/kg, time < 24 hrs, route po; settings: in vivo
[4] = Protein binding in human plasma assessed as free fraction measured after 2 hrs by LC-MS/MS analysis; format: ADME, cell-free
[5] = Apparent permeability across apical to basolateral side in human Caco-2 cells at 50 uM incubated for 120 mins by LC/MS/MS analysis
[6] = Half life in Sprague-Dawley rat at 3 mg/kg, po or 1 mg/kg, iv measured upto 24 hrs post dose by LC/MS/MS analysis; format: ADME, organism-based; settings: in vivo
[7] = Oral bioavailability in Sprague-Dawley rat at 3 mg/kg measured upto 24 hrs post dose by LC/MS/MS analysis; format: ADME, organism-based; settings: in vivo
[8] = Metabolic stability in human liver microsomes assessed as intrinsic clearance at 1uM and measured upto 30 mins in presence of NADPH by LC/MS analysis; format: ADME, Microsome; settings: read-out: CLH (converted)
Hepcidin = target: T2, Hepcidin (Homo sapiens, UniProt P81172); assay: Inhibition of Hepcidin in human Huh-7 cells assessed as inhibition of BMP-7 induced hepcidin production incubated for 16 to 24 hrs by ELISA method; format: cell-based
T2 sequence (P81172 whole entry): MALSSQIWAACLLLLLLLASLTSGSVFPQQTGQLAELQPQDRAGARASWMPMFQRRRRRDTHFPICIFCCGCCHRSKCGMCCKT
Summary of the method: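 Huh7 liver cells were stimulated with BMP7. Inhibition of secreted hepcidin was measured and an IC50 was derived.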

Activin receptor type-1 [9] = target: T1, Activin receptor type-1; assay: Inhibition of human recombinant N-terminal GST tagged ALK2 (147 to end residues) expressed in baculovirus infected in Sf9 cells assessed as loss of peptide phosphorylation activity using peptide substrate in presence of ATP and measured after 3 hrs by HTRF assay
Summary of the method: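 HTRF activity assay measuring loss of ALK2 phosphorylation of a peptide substrate. IC50 values were determined.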

[10] = Volume of distribution at steady state in Sprague-Dawley rat at 3 mg/kg, po or 1 mg/kg, iv measured upto 24 hrs post dose by LC/MS/MS analysis; format: ADME, organism-based; settings: in vivo

## COC(=O)N1C[C@@H](C)N(c2ncc3[nH]nc(-c4ccc(N5CCN[C@H](C)C5)nc4)c3n2)[C@@H](C)C1
Activin receptor type-1 [1]
  IC50: 27 nM
[2]
  AUC(0-inf): 0.441 µM·h
[3]
  Cmax: 75 nM
[4]
  fraction unbound at 2 h: 0.099
[5]
  Papp A→B at 2 h, 50 µM: 0.6 ×10⁻⁶ cm/s
[6]
  half-life: 3.1 h
[7]
  bioavailability: 49%
[8]
  CLint scaled at 1 µM: 15 mL/min/kg
Hepcidin
  IC50: 7.3 nM
Activin receptor type-1 [9]
  IC50: 0.85 nM
[10]
  Vdss: 21.9 L/kg

## CC(C)C(=O)N1C[C@@H](C)N(c2ncc3[nH]nc(-c4ccc(N5CCN[C@H](C)C5)nc4)c3n2)[C@@H](C)C1
Activin receptor type-1 [1]
  IC50: 661 nM
Activin receptor type-1 [9]
  IC50: 8 nM

## C[C@@H]1CN(c2ccc(-c3n[nH]c4cnc(N5[C@H](C)CNC[C@@H]5C)nc34)cn2)CCN1
Activin receptor type-1 [9]
  IC50: 793 nM

## COC(=O)N1C[C@@H](C)N(c2ncc3[nH]nc(-c4ccc(N5CCN(C)CC5)c(F)c4)c3n2)[C@@H](C)C1
Activin receptor type-1 [1]
  IC50: 119 nM
Activin receptor type-1 [9]
  IC50: 1.3 nM

## C[C@@H]1CN(c2ccc(-c3n[nH]c4cnc(N5CCCCC5)cc34)cn2)CCN1
Activin receptor type-1 [9]
  IC50: 77 nM

## C[C@@H]1CN(c2ccc(-c3n[nH]c4cnc(N5[C@H](C)CCC[C@@H]5C)nc34)cn2)CCN1
Activin receptor type-1 [1]
  IC50: 384 nM
Activin receptor type-1 [9]
  IC50: 2.5 nM

## C[C@@H]1CN(c2ccc(-c3n[nH]c4cnc(N5[C@H](C)CN(C(=O)N(C)C)C[C@@H]5C)nc34)cn2)CCN1
Activin receptor type-1 [1]
  IC50: 350 nM
Activin receptor type-1 [9]
  IC50: 6.4 nM

## C[C@@H]1CN(c2ccc(-c3n[nH]c4cnc(N5CCCCC5)nc34)cn2)CCN1
Activin receptor type-1 [9]
  IC50: 8.1 nM
